# In ChEMBL document CHEMBL1123477, “Phenethyl ester derivative analogues of the C-terminal tetrapeptide of gastrin as potent gastrin antagonists” (J Med Chem, 1986):
# Calls of active or inactive are those of the source. The calls are words filed in the database; no cut-off is given here. Where a SMILES comes first, the peptide text is derived from it. The star is where a group is joined. Boc = CC(C)(C)OC(=O)*
# Test system: not listed separately
# Assay: Compound was evaluated for the inhibition of [125 I](Nle12)HG-13 binding to isolated gastric mucosa cells.
# Design: species or system Oryctolagus cuniculus
# Conditions: in the assay text read “(Nle11)” for “(Nle12)”
# Summary of the method: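 Dispersed rabbit fundic mucosal cells (collagenase/EDTA digestion, mixed population with about 45% parietal cells) were incubated in Hepes-buffered Earle's medium with 0.2% BSA, pH 7.4. Incubation was 30 min at 37 °C with 20 pM mono-iodinated (Nle11)-HG-13 (chloramine T labelling) plus varied peptide concentrations. Nonsaturable binding was defined with 1 × 10^-6 M unlabeled (Nle11)-HG-13.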
row,IC50,SMILES
1,0.5 µM,CC(C)C[C@H](NC(=O)[C@H](Cc1c[nH]c2ccccc12)NC(=O)OC(C)(C)C)C(=O)N[C@@H](CC(=O)O)C(=O)N[C@@H](Cc1ccccc1)C(N)=O (Boc-WLDF-NH2)
2,0.075 µM,CC(C)C[C@H](NC(=O)[C@@H](Cc1c[nH]c2ccccc12)NC(=O)CCNC(=O)OC(C)(C)C)C(=O)N[C@H](CC(=O)O)C(=O)OCCc1ccccc1
3,0.05 µM,CC(C)C[C@H](NC(=O)[C@@H](Cc1c[nH]c2ccccc12)NC(=O)CCNC(=O)OC(C)(C)C)C(=O)N[C@H](CC(=O)O)C(=O)NC(Cc1ccccc1)C(N)=O (some centres not stated)
4,0.75 µM,CC(C)C[C@H](NC(=O)[C@H](Cc1c[nH]c2ccccc12)NC(=O)OC(C)(C)C)C(=O)N[C@@H](CC(=O)O)C(=O)OCCc1ccccc1

# Test system: Rattus norvegicus
# Assay: Compound was evaluated for the antagonist activity (ED50) against gastrin-induced acid secretion in the anesthetized rat.
# Assay type: functional
# Conditions: not given
# Summary of the method: (§1)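 Urethane-anaesthetized rats (ip) with the stomach continuously perfused at 30 °C with propionate-succinate solution. Cumulative pH was recorded over time as the index of acid secretion. Compound in alkaline aqueous solution was given as an iv bolus together with (Leu15)-human gastrin I, usually 80 pmol. H+ output, taken from the stimulated minus basal trace, was expressed as % inhibition relative to gastrin alone.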
row,SMILES,ED50
1,CC(C)C[C@H](NC[C@H](Cc1c[nH]c2ccccc12)NC(=O)OC(C)(C)C)C(=O)N[C@@H](CC(=O)O)C(=O)OCCc1ccccc1,1 mg/kg
2,CC(C)C[C@H](NC(=O)[C@@H](Cc1c[nH]c2ccccc12)NC(=O)CCNC(=O)OC(C)(C)C)C(=O)N[C@H](CC(=O)O)C(=O)OCCc1ccccc1,0.04 mg/kg
3,CC(C)C[C@H](NC[C@H](Cc1c[nH]c2ccccc12)NC(=O)OC(C)(C)C)C(=O)N[C@@H](CC(=O)O)C(=O)OCCc1ccc(F)cc1,0.1 mg/kg
4,CC(C)C[C@H](NC(=O)[C@H](Cc1c[nH]c2ccccc12)NC(=O)CCNC(=O)OC(C)(C)C)C(=O)N[C@@H](CC(=O)O)C(=O)OCCc1ccc(F)cc1,0.02 mg/kg
5,CC(C)C[C@H](NC(=O)[C@H](Cc1c[nH]c2ccccc12)NC(=O)OC(C)(C)C)C(=O)N[C@@H](CC(=O)O)C(=O)OCCc1ccccc1C(F)(F)F,1.5 mg/kg
6,CC(C)C[C@H](NC(=O)[C@@H](Cc1c[nH]c2ccccc12)NC(=O)OC(C)(C)C)C(=O)N[C@@H](CC(=O)O)C(=O)OCCc1ccccc1,0.8 mg/kg
7,CC(C)C[C@H](NC(=O)[C@H](Cc1c[nH]c2ccccc12)NC(=O)CCNC(=O)OC(C)(C)C)C(=O)N[C@H](CC(=O)O)C(=O)OCCc1ccccc1,0.08 mg/kg
8,CC(C)C[C@H](NC(=O)[C@H](Cc1c[nH]c2ccccc12)NC(=O)OC(C)(C)C)C(=O)N[C@@H](CC(=O)O)C(=O)OCCc1cccc(C(F)(F)F)c1,> 1 mg/kg
9,CC(C)C[C@H](NC(=O)[C@H](Cc1c[nH]c2ccccc12)NC(=O)OC(C)(C)C)C(=O)N[C@@H](CC(=O)O)C(=O)OCCc1ccccc1,0.1 mg/kg
10,CC(C)C[C@H](NC(=O)[C@H](Cc1c[nH]c2ccccc12)NC(=O)OC(C)(C)C)C(=O)N[C@@H](CC(=O)O)C(=O)OCCc1ccccc1F,0.1 mg/kg
11,CC(C)C[C@H](NC(=O)[C@H](Cc1c[nH]c2ccccc12)NC(=O)OC(C)(C)C)C(=O)N[C@@H](CC(=O)O)C(=O)OCCc1ccc(F)cc1,0.08 mg/kg

# Test system: Rattus norvegicus
# Assay: Compound was evaluated for the antagonist activity (ED50) against gastrin-induced acid secretion in the anesthetized rat; Inactive
# Assay type: functional, organism-based
# Conditions: not given
# Summary of the method: as §1
row,SMILES,ED50
1,CC(C)C[C@H](NC(=O)OC(C)(C)C)C(=O)N[C@@H](CC(=O)O)C(=O)OCCc1ccccc1,inactive
2,CC(C)C[C@@H](NC(=O)[C@H](Cc1c[nH]c2ccccc12)NC(=O)OC(C)(C)C)C(=O)N[C@H](CC(=O)OCCc1ccc(F)cc1)C(=O)O,inactive
